# Measured values from different studies.
# Protocols differ between the studies behind these lines.
# Target: Casein kinase I isoform alpha (CSNK1A1, Homo sapiens, UniProt P48729)
SMILES,observed,action,method,cells,tested at,quantity,value
COc1cc2ncnc(Nc3ccc(Oc4ccccc4)c(C)c3C)c2cc1OC,enzyme activity,inhibitor,,,1 µM,inhibition,3%
C[S+]([O-])c1ccc(-c2nc(-c3ccncc3)c(-c3ccc(F)cc3)[nH]2)cc1 (stereo not drawn),cell-free assay,,,,0.5 µM,remaining signal,63.9%
O=C(Nc1cnn(-c2csc(C(=O)NC3COC3)c2)c1)Nc1ccccc1Cl,enzyme activity,inhibitor,,,5 µM,remaining activity,98.5%
N#CCCc1ccc2c(c1)-c1[nH]c3ccc([N+](=O)[O-])cc3c1CC(=O)N2,cell-free assay,,,,0.5 µM,remaining signal,95.1%
O=C(NS(=O)(=O)c1ccc(NCC2CCOCC2)c([N+](=O)[O-])c1)c1ccc(N2CCN(Cc3ccc(C(F)(F)F)cc3-c3ccc(Cl)cc3)CC2)cc1Oc1cnc2[nH]ccc2c1,cell-free assay,,competition with immobilised ligand,,1 µM,remaining binding,96%
CCCS(=O)(=O)Nc1ccc(F)c(C(=O)c2c[nH]c3ncc(-c4ccc(Cl)cc4)cc23)c1F,enzyme activity,inhibitor,,,1 µM,inhibition,< 10%
COc1cccc2c(NCc3ccccc3)nc(-n3c(N)nc4ccccc43)nc12,target engagement in cells,inhibitor,chemoproteomics,,20 mM,inhibition,4.9%
Cc1cc(-n2nc(Cc3cc(F)cc(C(F)(F)F)c3)nc2C)ccc1C(N)=O,cell-free assay,,competition with immobilised ligand,,1 µM,remaining binding,100%
Cc1cc(Nc2cc(N3CCN(C)CC3)nc(Sc3ccc(NC(=O)C4CC4)cc3)n2)[nH]n1,enzyme activity,inhibitor,,,0.5 µM,activity vs control,96.7%
CN(C)C(=O)Cn1cc(-c2nc(C3(c4ccc(-c5cnc(N)nc5)cc4)CC3)no2)cn1,cell-free assay,,competition with immobilised ligand,,1 µM,remaining binding,62%
c1ccc(CNc2nc(N3CCOc4ccccc43)nc3c2CCCC3)cc1,target engagement in cells,inhibitor,chemoproteomics,,20 mM,inhibition,-1.4%
O=Nc1c(-c2c(O)[nH]c3cc(Br)ccc23)[nH]c2ccccc12,enzyme activity,inhibitor,,,0.5 µM,activity vs control,95.1%
Cc1sc(C(=O)NC2COC2)cc1-n1cc(NC(=O)Nc2c(F)cccc2Cl)cn1,enzyme activity,inhibitor,,,10 µM,remaining activity,81.1%
Nc1cnc(N2CCc3cc(S(=O)(=O)Nc4c(F)cc(Cl)cc4F)cc(N4CCCC4=O)c32)nc1,cell-free assay,,competition with immobilised ligand,,1 µM,remaining binding,100%
COc1cc2ncnc(Nc3ccc(F)c(Cl)c3)c2cc1OCCCN1CCOCC1,cell-free assay,,,,0.5 µM,remaining signal,98.6%
CN(C)C1CCN(CC#Cc2nn(C3CCCC3)c3nc(NCc4ccccc4)ncc23)C1 (stereo not drawn),enzyme activity,inhibitor,FRET,,1 µM,inhibition,2%
CCN1CCN(Cc2ccc(NC(=O)c3ccc(C)c(/C=C/c4cnc5[nH]ccc5c4OC)c3)cc2C(F)(F)F)CC1,target engagement in cells,inhibitor,chemoproteomics,A-375,50 nM,inhibition,-59.4%
O=C1Cc2c([nH]c3ccc(Br)cc23)-c2ccccc2N1,cell-free assay,,,,0.5 µM,remaining signal,95.1%
CN(c1ccnc(CNc2nc(Nc3ccc4c(c3)CC(=O)N4)ncc2C(F)(F)F)n1)S(C)(=O)=O,cell-free assay,,competition with immobilised ligand,,1 µM,remaining binding,81%
Cc1ccc(C(=O)NCc2ccsc2)cc1C#Cc1cn(C(C)C)c2ncnc(N)c12,enzyme activity,inhibitor,,,1 µM,activity vs control,86%
CCC(=O)N[C@H]1CC[C@@H](C(=O)N(C)c2ccc(-c3nc4ccccc4o3)cc2)C1,cell-free assay,,competition with immobilised ligand,,1 µM,remaining binding,82%
CCN1CCN(Cc2ccc(NC(=O)c3ccc(C)c(Oc4ccnc5[nH]ccc45)c3)cc2C(F)(F)F)CC1,target engagement in cells,inhibitor,chemoproteomics,A-375,50 nM,inhibition,-28%
CO[C@H]1CC[C@H](CNc2ccc(S(=O)(=O)NC(=O)c3ccc(N4CCN(CC5=C(c6ccc(Cl)cc6)CC(C)(C)CC5)CC4)cc3Oc3cnc4[nH]ccc4c3)cc2[N+](=O)[O-])CC1,cell-free assay,,competition with immobilised ligand,,1 µM,remaining binding,85%
CC(C)(C)c1nc2c(s1)c1nc(N)ncc1c1ccc(NS(=O)(=O)c3c(F)cccc3F)c(F)c12,enzyme activity,inhibitor,radiometric,,1 µM,remaining activity,86%
